Assay outcomes from PubChem BioAssay.
AHR activator: AHR activators, primary screen, cell-based, luminescence, luciferase reporter, human. AHR-responsive luciferase reporter cells. activation, % at 5 µM. 320,000 tested, 2.5% active; in the data active = activation above about 47%;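 note: 0% = vehicle wells and 100% = reference agonist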
Target sequence (P35869 whole entry, looked up): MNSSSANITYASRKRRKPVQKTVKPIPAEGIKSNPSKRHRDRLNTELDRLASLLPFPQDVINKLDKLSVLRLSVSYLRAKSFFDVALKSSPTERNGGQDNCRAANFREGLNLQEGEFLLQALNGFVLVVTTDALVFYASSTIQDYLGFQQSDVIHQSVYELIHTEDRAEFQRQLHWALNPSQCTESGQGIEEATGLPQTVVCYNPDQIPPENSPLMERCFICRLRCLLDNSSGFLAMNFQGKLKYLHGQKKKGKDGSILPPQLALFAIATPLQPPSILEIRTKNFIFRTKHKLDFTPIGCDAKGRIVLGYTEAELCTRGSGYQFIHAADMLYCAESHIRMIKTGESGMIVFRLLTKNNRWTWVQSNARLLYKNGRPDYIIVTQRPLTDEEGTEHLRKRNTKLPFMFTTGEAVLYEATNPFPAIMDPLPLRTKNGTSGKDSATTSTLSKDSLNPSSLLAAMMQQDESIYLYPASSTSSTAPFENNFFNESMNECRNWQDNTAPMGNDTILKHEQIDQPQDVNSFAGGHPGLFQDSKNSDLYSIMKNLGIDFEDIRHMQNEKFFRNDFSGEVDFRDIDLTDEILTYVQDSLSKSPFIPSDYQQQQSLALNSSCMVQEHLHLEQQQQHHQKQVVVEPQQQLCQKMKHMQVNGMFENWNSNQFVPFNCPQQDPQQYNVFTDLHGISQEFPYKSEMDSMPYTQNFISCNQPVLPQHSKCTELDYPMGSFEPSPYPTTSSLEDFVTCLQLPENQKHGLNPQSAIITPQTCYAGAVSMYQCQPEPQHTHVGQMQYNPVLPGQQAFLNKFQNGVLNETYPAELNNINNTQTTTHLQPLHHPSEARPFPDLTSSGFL
Yeast superoxide: reduction of superoxide in aged yeast, primary screen, HTS; S. cerevisiae aged cells, superoxide DHE fluorescence; active compounds read low; AID 2690, 2010; 330,000 tested, 0.18% active; superoxide response (% of plate mean), % at 10 µM;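 active = superoxide response under a set limit, about three screen SD below normal, cut at about 65% in these data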;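 note: yeast aged for seven days with compound at 30 °C before DHE staining; 100% = average MFI of all compound-treated wells on the plate with controls excluded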
SMARCA2 activ: SMARCA2 (BRM) function activators, primary screen, cell-based, luminescence, high throughput; MG213 cells, MMTV-luciferase reporter, dexamethasone, overnight; activation, % at 9.1 µM; 370,000 tested, 1% active; in the data active = activation above about 7.8%;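 note: 0% = vehicle wells and 100% = reference activator wells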
Hep lipid drop: inhibitors of hepatocyte lipid droplet formation, primary screen, imaging, high-throughput imaging, BODIPY stain. 240,000 tested, 0.4% active. inhibition, % at 6.5 µM. AML12 mouse hepatocytes, oleate lipid droplets;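 active = lipid droplet intensity inhibited by at least 50%, with more than 500 cells counted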
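material = mouse AML12 hepatocyte cell line, fixed after treatment | also added = 100 µM oleic acid challenge | doses = compound at 6.5 µM only | schedule = overnight exposure | technique = Image-based BODIPY and DAPI two-channel analysis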
SR-BI DiI-HDL act: activators of SR-BI mediated DiI-HDL uptake, primary screen, ldlA[mSR-BI] CHO cells, DiI fluorescence. activation, % at 12.5 µM. AID 504775, 2011. 3 h; 100 = double the neutral-control signal. 320,000 tested, 0.096% active;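 active = mean replicate activation of at least 60% and every replicate at or above 60%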;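 note: 0% = median plate neutral-control signal and 100% = twice that signal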
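System: LDL receptor-deficient CHO ldlA cells overexpressing murine SR-BI | Timing: 3 h uptake period with compound, 37 °C | Medium: HEPES-buffered (25 mM, pH 7.4) F12 plus 0.5% BSA | Dosing: Single-point compound dose | Signal: Bottom-read fluorescence, 550/595 nm | Read-out: Retained DiI signal reflecting DiI-HDL uptake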
SR-BI DiI inh: inhibitors of SR-BI mediated HDL lipid uptake, primary screen, ldlA[mSR-BI] cells, fluorescence, single point; ldlA[mSR-BI] CHO cells, DiI-HDL uptake fluorescence, 3 h; Scavenger receptor class B member 1 (Mus musculus), Q61009; 320,000 tested, 0.96% active; inhibition, % at 12.5 µM; AID 488896, 2010;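 active = mean replicate inhibition of at least 70% and a set share of replicates each scoring 70 or more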;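 note: 0% = median of neutral control wells and 100% = median of positive control wells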
* marks the source's active call; other numbers are inactive results; · = not tested or not shown. In the library only some 4.3% were active in any assay of this set; here they are far more common.

SMILES	AHR activator	Yeast superoxide	SMARCA2 activ	Hep lipid drop	SR-BI DiI-HDL act	SR-BI DiI inh
Cc1ccc(NC2=C(N3CCCCC3)C(=O)c3ccccc3C2=O)cc1	11	125	-6	·	-73	73*
COC(=O)[C@]12C[C@H](CC(=O)NCc3ccc(C)o3)C(=O)N(Cc3ccccc3)C1=C[C@H](C(C)(C)C)O[C@@H]2C	·	·	-6	·	·	·
Cc1cc(Cl)c2oc(C(=O)N3CCN(c4cnccn4)CC3)c(C)c2c1	·	·	-6	·	·	·
Cc1cc(C)n2nc(C)c(-c3ccc(Cl)cc3)c2n1	6	106	1	-2	-19	19
c1ccc(-c2cnc(-c3cccnc3)o2)cc1	13	93	1	·	-20	20
CCOC(=O)CC[C@@H]1CC[C@]2(CCCN(C(=O)c3ccccc3)C2)O1	·	·	-4	·	·	·
COc1cc2c(cc1NC(=O)C(C)Sc1ccc(NC(C)=O)cc1)oc1ccccc12 (configuration not stated)	31	96	-4	34	-58	58
COc1cc(C(=O)Nc2ccc(Nc3ccccc3)cc2)cc(OC)c1OC	1	102	0	7	-79	79*
C#CCOCCOCCOCCNc1nc(N2CCN(C(=O)CCCCCCCCCCNC(=O)[C@H](CCCCN)n3cc(CCCC(=O)O)nn3)CC2)nc(N2CCN(C(=O)CCCCCCCCCCNC(=O)[C@H](CCCN=C(N)N)n3cc(C[C@@H](C)CC)nn3)CC2)n1	-1	95	·	·	-80	80*
CN1CCc2c(sc(NC(=O)c3ccco3)c2C(N)=O)C1	18	98	8.0*	-1	10	-10
Fc1ccc(C2c3[nH]c4ccccc4c3CCN2Cc2ccoc2)cc1 (configuration not stated)	51*	129	2	-2	-22	22
CCCCCCC(=O)n1ccc2ccc(-c3ccc4ccn(Cc5ccc(OC)cc5)c4c3)cc21	·	·	-1	·	·	·
CCn1c(=O)c2cc(C(=O)NCCCOC)sc2c2ccccc21	2	107	-2	14	-61	61
Cc1sc2nc(COC(=O)CNC(=O)c3cc(F)ccc3F)[nH]c(=O)c2c1C	·	·	-3	·	·	·
COc1cc(OC)c(C=CC(=O)c2ccccc2O)c(OC)c1	·	·	2	·	-73	73*
COc1cccc(N(C)C(=O)[C@@H](C)[C@@H](O)c2ccc(C(C)=O)cc2)c1	·	·	-3	·	·	·
COC(=O)c1ccccc1NC(=O)C1=CC(c2cccs2)=NS(=O)(=O)N1C	4	82	-3	-5	12	-12
COc1cc(OC)c(OC)cc1/C=N/N(C)c1ccccc1	45	96	-3	-12	-81	81*
N#Cc1ccc(-c2cccnc2)nc1SCC(=O)Nc1sc2c(c1C#N)CCC2	23	108	·	-41	-76	76*
CCOC(=O)c1cc2nc(Nc3ccc(OC)cc3)sc2s1	8	100	-3	15	-72	72*
CCOC(=O)[C@@H]1CSCCS(=O)(=O)N1C(=O)[C@H](CC(C)C)NC(=O)OC(C)(C)C	·	·	-4	·	·	·
Cc1ccc(NC(=O)OC2CC3CC2[C@H]2CCCCN2[C@H]3Cc2ccccc2)cc1 (some centres not stated)	·	·	-2	·	·	·
O=C(NNC(=O)c1sccc1-n1cccc1)Nc1ccc(F)cc1	62*	107	-4	0	-11	11
Cc1ccc(C(=O)OCC(=O)Nc2ccccc2)cc1NC(=O)c1ccco1	4	94	-1	·	8	-8
COc1ccc(OCC(=O)Nc2cc3oc4ccccc4c3cc2OC)cc1	4	94	·	2	-47	47
SMILES	AHR activator	Yeast superoxide	SMARCA2 activ	Hep lipid drop	SR-BI DiI-HDL act	SR-BI DiI inh
Cc1ccc(C(=O)Nc2ccc(F)cc2)o1	3	101	-1	3	9	-9
O=C(/C=C/c1ccc(OC(F)F)cc1)Nc1cccc(S(=O)(=O)N2CCOCC2)c1	-3	88	3	0	-80	80*
COc1ccc(NC(=S)N(CCc2c(C)[nH]c3ccc(C)cc23)Cc2cccnc2)cc1	54*	90	-2	-15	-10	10
C(=N\Nc1nc(Nc2ccccc2)nc(Nc2ccccc2)n1)/c1cccnc1	142*	84	-4	20	-40	40
CCCCCCCCN1C(=O)N(Cc2ccc(OC)cc2)S(=O)(=O)c2ccc(F)cc21	·	·	-4	·	·	·
COc1ccc(/C=C/S(=O)(=O)NCc2ccc(F)cc2)c(CNC(=O)OC(C)(C)C)c1	·	·	-5	·	·	·
C=CCN1C(=O)c2ccccc2C1(O)Cc1ccccc1 (configuration not stated)	1	84	-1	24	-15	15
COc1ccc(-c2cn3cc(Br)cnc3n2)cc1	0	107	7.9*	4	·	·
O=C(Nc1ccc2c(c1)OCO2)c1ccc(S(=O)(=O)N2CCCC2)cc1	10	90	-3	0	-28	28
Cc1sc(NC(=O)C2=COCCO2)nc1-c1ccc(F)cc1	52*	119	-1	·	-63	63
O=C(NNC(=O)c1cc2ccccc2[nH]1)OCc1ccccc1	66*	122	2	·	-7	7
Cc1ccc(C(=O)Nc2cc(Cl)ccc2N2CCCCC2)s1	1	107	-1	3	-77	77*
COc1ccc(OC)c(/C=C/c2ccnc3ccccc23)c1	·	·	0	·	-31	31
CN1CC(=O)N2C(c3cccc([N+](=O)[O-])c3)c3[nH]c4ccccc4c3C[C@H]2C1=O (some centres not stated)	19	82	-4	1	-80	80*
Cc1cc(C)nc(SCC(=O)N2CCc3ccccc32)n1	73*	99	1	5	-5	5
O=C(Nc1ccc(Br)cc1)c1cccnc1N1CCCCC1	50*	77	-3	-14	-29	29
CCOC(=O)c1c(/N=C/c2ccc(OC)cc2O)sc2c1CCN(C)C2	0	108	-5	6	3	-3
COc1ccc(C2=CSC(/N=C/c3ccc(F)cc3)=NN2)cc1	70*	101	-2	·	-75	75*
COc1cc(C(=O)Nc2nccs2)ccc1OCc1c(C)noc1C	17	111	-3	·	-76	76*
O=C(CSc1nc2ccccc2nc1N1CCOCC1)NCc1ccc(Cl)cc1Cl	·	·	-4	·	·	·
COc1ccc(OCc2cc(C(=O)N3CCC(OC)CC3)no2)c2ccccc12	51*	117	2	-6	7	-7
O=C(Nc1ccccc1N1CCOCC1)C1CCN(S(=O)(=O)c2ccccc2F)CC1	2	106	-3	-16	214*	-214
COc1ccc(Br)cc1/C=C/C(=O)c1ccc(NC(C)=O)cc1	4	98	-3	-28	-77	76*
